Assays:
A549 [1] = assay: Tested for cytotoxicity towards A549 cell line (human lung carcinoma); Not active; format: functional, cell-based
MCF7 [2] = assay: Tested for cytotoxicity towards MCF-7 cell line (human breast cancer); Not active; format: functional, cell-based
T47D [3] = assay: Tested for cytotoxicity towards T47D cell line (human breast cancer); Not active; format: functional, cell-based
[4] = target: T1, Aryl hydrocarbon receptor (Oryctolagus cuniculus, UniProt O02747); assay: Binding affinity for aryl hydrocarbon receptor (AhR) of rabbit liver cytosol incubated with 0.2 nM [3H]-TCDD; Agonist
T1 sequence (O02747 whole entry): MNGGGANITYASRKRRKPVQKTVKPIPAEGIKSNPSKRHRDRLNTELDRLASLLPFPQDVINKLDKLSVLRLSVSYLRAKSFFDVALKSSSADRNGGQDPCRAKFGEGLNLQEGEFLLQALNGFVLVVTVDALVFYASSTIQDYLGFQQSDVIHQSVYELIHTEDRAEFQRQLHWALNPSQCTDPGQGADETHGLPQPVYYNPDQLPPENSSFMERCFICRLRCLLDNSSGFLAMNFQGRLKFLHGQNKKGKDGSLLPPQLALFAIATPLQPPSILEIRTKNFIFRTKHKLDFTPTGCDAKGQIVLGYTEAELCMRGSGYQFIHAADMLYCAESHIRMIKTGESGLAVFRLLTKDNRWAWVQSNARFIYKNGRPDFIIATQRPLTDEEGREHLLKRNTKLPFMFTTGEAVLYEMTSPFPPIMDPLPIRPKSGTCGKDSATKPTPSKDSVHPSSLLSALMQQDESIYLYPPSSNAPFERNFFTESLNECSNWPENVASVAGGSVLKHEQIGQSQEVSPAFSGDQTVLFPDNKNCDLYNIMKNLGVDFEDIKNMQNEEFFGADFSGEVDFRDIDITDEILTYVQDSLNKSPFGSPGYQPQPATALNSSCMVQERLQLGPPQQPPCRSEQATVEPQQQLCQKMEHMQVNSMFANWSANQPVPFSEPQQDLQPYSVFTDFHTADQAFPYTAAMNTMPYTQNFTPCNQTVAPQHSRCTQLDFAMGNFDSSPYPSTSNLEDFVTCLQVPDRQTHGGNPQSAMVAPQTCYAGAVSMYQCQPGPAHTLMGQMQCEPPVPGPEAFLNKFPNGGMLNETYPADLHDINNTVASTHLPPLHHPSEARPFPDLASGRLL
Summary of the method: (§1)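 Rabbit liver cytosol incubated with 0.2 nM [3H]-TCDD plus unlabeled ligand at 12 concentrations spanning 0.1 nM to 1 µM. Competitive displacement measured, and IC50 obtained by iterative curve fitting.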

Estrogen receptor [5] = target: T2, Estrogen receptor (Homo sapiens, UniProt P03372); assay: Binding affinity for estrogen receptor (ER) alpha of MCF-7 cell cytosol incubated with 2 nM [3H]estradiol; format: cell-based
T2 sequence (P03372 whole entry): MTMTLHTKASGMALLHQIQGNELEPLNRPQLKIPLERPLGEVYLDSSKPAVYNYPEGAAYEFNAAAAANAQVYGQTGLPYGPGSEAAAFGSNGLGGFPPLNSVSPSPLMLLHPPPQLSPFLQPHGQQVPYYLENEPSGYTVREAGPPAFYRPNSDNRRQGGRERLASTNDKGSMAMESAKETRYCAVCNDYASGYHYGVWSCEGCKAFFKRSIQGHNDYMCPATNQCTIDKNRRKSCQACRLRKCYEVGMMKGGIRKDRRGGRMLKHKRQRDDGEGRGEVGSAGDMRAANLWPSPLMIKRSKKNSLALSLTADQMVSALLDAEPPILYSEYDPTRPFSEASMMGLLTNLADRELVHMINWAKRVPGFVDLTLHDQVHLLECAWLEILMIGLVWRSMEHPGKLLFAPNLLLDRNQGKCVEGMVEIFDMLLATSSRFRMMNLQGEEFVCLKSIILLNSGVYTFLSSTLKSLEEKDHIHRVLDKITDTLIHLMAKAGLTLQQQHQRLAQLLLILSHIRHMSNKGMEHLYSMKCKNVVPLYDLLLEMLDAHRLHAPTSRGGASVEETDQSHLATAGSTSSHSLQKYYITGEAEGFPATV
Summary of the method: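 Cytosol from MCF-7 cells, which express only the ERα isoform, incubated with 2 nM [3H]-estradiol and unlabeled ligand at eight concentrations from 10 nM to 10 µM. IC50 derived by iterative curve fitting, and Ki calculated using a Kd of 0.1 nM.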

T47D [6] = assay: Tested for cytotoxicity towards T47D cell line (human breast cancer); format: functional, cell-based
A549 [7] = assay: Tested for cytotoxicity towards A549 cell line (human lung carcinoma); format: functional, cell-based
MCF7 [8] = assay: Tested for cytotoxicity towards MCF-7 cell line (human breast cancer); format: functional, cell-based
[9] = target: T1, Aryl hydrocarbon receptor; assay: Binding affinity for aryl hydrocarbon receptor (AhR) of rabbit liver cytosol incubated with 0.2 nM [3H]-TCDD; Antagonist; summary of the method: as §1
Estrogen receptor [10] = target: T2, Estrogen receptor; assay: Binding affinity for estrogen receptor (ER) alpha of MCF-7 cell cytosol incubated with 2 nM [3H]estradiol; Agonist; format: cell-based
Summary of the method: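 ERα-only cytosol from MCF-7 cells, incubated with 2 nM [3H]-estradiol and eight concentrations (10 nM–10 µM) of unlabelled ligand. IC50 came from iterative curve fitting, and Ki was calculated using Kd 0.1 nM. Agonist status: stimulation of ERE-driven luciferase in MELN reporter cells after 8 h, with or without 1 nM 17β-estradiol; luciferase activity was the read-out.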

| SMILES | Concentration (A549 [1]) [µM] | Concentration (MCF7 [2]) [µM] | Concentration (T47D [3]) [µM] | Ki [4] [nM] | Ki (Estrogen receptor [5]) [nM] | Concentration (T47D [6]) [µM] | Concentration (A549 [7]) [µM] | Concentration (MCF7 [8]) [µM] | Ki [9] [nM] | Ki (Estrogen receptor [10]) [nM] |
| --- | --- | --- | --- | --- | --- | --- | --- | --- | --- | --- |
| FC(F)(F)c1ccc(/C=C/c2cc(Cl)cc(Cl)c2)cc1 | > 10 | > 10 | > 10 | 0.2 | > 100000 | – | – | – | – | – |
| Clc1ccc(/C=C\c2cc(Cl)cc(Cl)c2)cc1 | – | – | – | – | > 100000 | < 100 | < 100 | < 100 | 13 | – |
| FC(F)(F)c1ccc(/C=C/c2cc(C(F)(F)F)cc(C(F)(F)F)c2)cc1 | > 10 | > 10 | > 10 | – | > 100000 | – | – | – | 2.1 | – |
| CCOc1ccc(/C=C\c2cc(OC)cc(OC)c2)cc1 | – | – | – | – | – | < 0.1 | < 0.1 | < 0.1 | 65 | 136 |
| Fc1ccc(/C=C\c2cc(F)cc(F)c2)cc1 | > 10 | > 10 | > 10 | – | > 100000 | – | – | – | 63 | – |
| Oc1ccc(/C=C/c2cc(O)cc(O)c2)cc1 [RESVERATROL] | – | – | – | – | – | – | – | – | – | 785 |
| Clc1ccc(/C=C/c2cc(Cl)cc(Cl)c2)cc1 | > 10 | > 10 | > 10 | – | > 100000 | – | – | – | 1.2 | – |
| CCOc1ccc(/C=C/c2cc(OC)cc(OC)c2)cc1 | – | – | – | – | – | < 0.1 | < 0.1 | < 0.1 | 5 | 381 |
| Fc1ccc(/C=C/c2cc(F)cc(F)c2)cc1 | > 10 | > 10 | > 10 | – | > 100000 | – | – | – | 3.8 | – |
| FC(F)(F)c1ccc(/C=C\c2cc(Cl)cc(Cl)c2)cc1 | > 10 | > 10 | > 10 | – | > 100000 | – | – | – | 14 | – |
| COc1ccc(/C=C/c2cc(Cl)cc(Cl)c2)cc1 | > 10 | > 10 | > 10 | – | > 100000 | – | – | – | 1.4 | – |
| COc1ccc(/C=C/c2cc(OC)cc(OC)c2)cc1 [TRISMETHOXYRESVERATROL] | – | – | – | – | – | < 100 | < 100 | < 100 | 7.7 | 261 |
| COc1ccc(/C=C/c2cc(F)cc(F)c2)cc1 | > 10 | > 10 | > 10 | – | > 100000 | – | – | – | 9.2 | – |
| FC(F)(F)c1cccc(/C=C\c2cc(Cl)cc(Cl)c2)c1 | > 10 | > 10 | > 10 | – | > 100000 | – | – | – | 19 | – |
| CCCCOc1ccc(/C=C/c2cc(OC)cc(OC)c2)cc1 | – | – | – | – | > 100000 | > 10 | > 10 | > 10 | 20 | – |
| COc1cccc(/C=C\c2cc(Cl)cc(Cl)c2)c1 | > 10 | > 10 | > 10 | – | > 100000 | – | – | – | 24 | – |
| COc1cccc(/C=C/c2cc(Cl)cc(Cl)c2)c1 | > 10 | > 10 | > 10 | – | > 100000 | – | – | – | 5.7 | – |
| COc1ccc(/C=C\c2cc(OC)cc(OC)c2)cc1 [8Z-3,4',5-TRIMETHOXYSTILBENE] | – | – | – | – | – | – | – | – | 75 | 132 |
| COc1cc(/C=C/c2ccc(F)cc2)cc(OC)c1 | – | – | – | – | > 100000 | > 10 | > 10 | > 10 | 3.1 | – |
| FC(F)(F)c1cccc(/C=C/c2cc(Cl)cc(Cl)c2)c1 | > 10 | > 10 | > 10 | – | > 100000 | – | – | – | 6.8 | – |
| COc1ccc(/C=C\c2cc(Cl)cc(Cl)c2)cc1 | > 10 | > 10 | > 10 | – | > 100000 | – | – | – | 12 | – |
| CCCCOc1ccc(/C=C\c2cc(OC)cc(OC)c2)cc1 | – | – | – | – | > 100000 | – | – | – | 43 | – |
| FC(F)(F)c1ccc(/C=C\c2cc(C(F)(F)F)cc(C(F)(F)F)c2)cc1 | > 10 | > 10 | > 10 | – | > 100000 | – | – | – | 60 | – |
| COc1ccc(/C=C\c2cc(F)cc(F)c2)cc1 | > 10 | > 10 | > 10 | – | > 100000 | – | – | – | 22 | – |
| COc1cc(/C=C\c2ccc(F)cc2)cc(OC)c1 | – | – | – | – | > 100000 | > 10 | > 10 | > 10 | 96 | – |

Source: ChEMBL document CHEMBL1139491 (J Med Chem, 2005)
